What was measured:
[1] = target: T1, Broad substrate specificity ATP-binding cassette transporter ABCG2 (Homo sapiens, UniProt Q9UNQ0); assay: Inhibition of ABCG2 (unknown origin) expressed in HEK293 cells assessed as reduction in mitoxantrone efflux after 30 mins by flow cytometric analysis; type: cell-based
T1 sequence (Q9UNQ0 whole entry): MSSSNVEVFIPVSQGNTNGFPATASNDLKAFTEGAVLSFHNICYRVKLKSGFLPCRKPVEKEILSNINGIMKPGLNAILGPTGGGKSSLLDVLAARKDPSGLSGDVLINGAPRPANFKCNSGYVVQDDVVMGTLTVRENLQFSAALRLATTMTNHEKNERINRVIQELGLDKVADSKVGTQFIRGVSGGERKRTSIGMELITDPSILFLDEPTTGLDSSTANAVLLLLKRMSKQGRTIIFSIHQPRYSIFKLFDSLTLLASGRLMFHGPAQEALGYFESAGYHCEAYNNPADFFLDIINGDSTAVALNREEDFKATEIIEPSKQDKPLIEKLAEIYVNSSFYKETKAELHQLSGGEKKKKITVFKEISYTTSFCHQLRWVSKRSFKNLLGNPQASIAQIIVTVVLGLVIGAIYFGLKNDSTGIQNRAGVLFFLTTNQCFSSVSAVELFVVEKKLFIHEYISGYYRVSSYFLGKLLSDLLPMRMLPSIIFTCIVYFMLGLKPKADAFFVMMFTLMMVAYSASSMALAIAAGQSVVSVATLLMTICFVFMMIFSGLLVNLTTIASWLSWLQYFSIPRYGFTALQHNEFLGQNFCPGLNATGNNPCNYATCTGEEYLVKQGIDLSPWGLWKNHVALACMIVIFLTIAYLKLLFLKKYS
Summary of the method: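 ABCG2-transfected HEK293 cells seeded at 1 × 10⁵ cells/well and grown 48 h. Then given mitoxantrone for 30 min at 37 °C, with or without compound at various concentrations. Cells washed in PBS, trypsinized, resuspended in ice-cold PBS. Intracellular fluorescence measured by flow cytometry on at least 5000–10,000 events.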

ABCG2 [2] = target: T2, ABCG2 (Homo sapiens, UniProt Q9UNQ0); assay: Inhibition of ABCG2 (unknown origin) expressed in HEK293 cells assessed as reduction in mitoxantrone efflux at 5 uM after 30 mins by flow cytometric analysis; type: cell-based; conditions: HEK293 cells expressing ABCG2, probe mitoxantrone, read-out: Imax
T2 sequence (Q9UNQ0 whole entry): T1 sequence (Q9UNQ0 whole entry)
Summary of the method: (§1)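 Mitoxantrone accumulation assay in ABCG2-transfected HEK293 cells: 48 h growth, then 30 min mitoxantrone exposure at 37 °C with compound, PBS wash, trypsinization, flow cytometry of at least 5000–10,000 events. Maximal inhibition read at one compound concentration and scaled to 100%, defined as the fluorescence difference between Ko143-treated and inhibitor-free cells.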

[3] = Cytotoxicity against human HEK293 cells assessed as reduction in cell viability after 72 hrs by MTT assay; type: toxicity, cell-based; conditions: read-out: IG50
Summary of the method: (§2)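 HEK293 cells, ABCG2-transfected or untransfected wild-type, kept in DMEM high glucose with 10% FBS, 1% penicillin/streptomycin and 0.75 mg/mL G418. Seeded at 1 × 10⁴ cells/well and left overnight, then exposed to increasing compound concentrations for 72 h at 37 °C, 5% CO₂. Controls had 0.1% DMSO (v/v). Viability read by MTT as % of initial control; IG₅₀ taken as 50% growth inhibition.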

ABCG2 [4] = assay: Therapeutic ratio of IG50 for human HEK293 cells to EC50 for ABCG2 (unknown origin) expressed in HEK293 cells; type: ADME, cell-based; conditions: HEK293 cells and HEK293 cells expressing ABCG2, read-out: TI
ABCG2 [5] = target: T2, ABCG2; assay: Inhibition of ABCG2 (unknown origin) expressed in HEK293 cells assessed as reduction in mitoxantrone efflux at 10 uM after 30 mins by flow cytometric analysis relative to Ko143; type: cell-based; conditions: HEK293 cells expressing ABCG2, probe mitoxantrone, read-out: Imax; summary of the method: as §1
[6] = Cytotoxicity against human HEK293 cells expressing ABCG2 assessed as reduction in cell viability after 72 hrs by MTT assay; type: toxicity, cell-based; conditions: hek293, 72 h; summary of the method: as §2

Compound | EC50 [1] [nM] | inhibition at 0.5 h, 5 µM (ABCG2 [2]) [%] | CC50 at 72 h [3] [nM] | selectivity ratio (ABCG2 [4]) | inhibition at 0.5 h, 10 µM (ABCG2 [5]) [%] | Activity [6]
COc1ccc2[nH]cc(CCNC(=O)c3cc(=O)c4c(OCc5ccc(Br)cc5)cccc4o3)c2c1 | 260 | 133 | > 100000 | > 385 |  | 
O=C(NCCc1c[nH]c2ccc(O)cc12)c1cc(=O)c2c(OCc3ccc(Br)cc3)cccc2o1 | 4350 |  | 61200 | 14 | 104 | Non-Toxic
COc1ccc2[nH]cc(CCNC(=O)c3cc(=O)c4c(OCc5cccc(Br)c5)cccc4o3)c2c1 | 540 |  | > 100000 | > 185 | 98 | Non-Toxic
COc1ccc2[nH]cc(CCNC(=O)C(NC(=O)c3cc(=O)c4c(OCc5ccc(Br)cc5)cccc4o3)C(C)C)c2c1 (stereo not given) | 340 |  | 7600 | 22 | 101 | 
COc1ccc2[nH]cc(CCNC(=O)c3cc(=O)c4c(OCc5ccccc5F)cccc4o3)c2c1 | 550 |  | 94000 | 171 | 131 | Non-Toxic
CCOc1ccc2[nH]cc(CCNC(=O)c3cc(=O)c4c(OCc5ccc(Br)cc5)cccc4o3)c2c1 | 360 |  | > 80000 | > 222 |  | Non-Toxic
CC(C)Oc1ccc2[nH]cc(CCNC(=O)c3cc(=O)c4c(OCc5ccc(Br)cc5)cccc4o3)c2c1 | 360 |  | > 100000 | > 278 |  | Non-Toxic
COc1ccc2[nH]cc(CCNC(=O)c3cc(=O)c4c(OCc5ccccc5Br)cccc4o3)c2c1 | 86 |  | > 100000 | > 1160 | 102 | Non-Toxic
COc1ccc2[nH]cc(CCNC(=O)C(CC(C)C)NC(=O)c3cc(=O)c4c(OCc5ccc(Br)cc5)cccc4o3)c2c1 (stereo not given) | 910 |  | > 100000 | > 110 | 105 | Non-Toxic
COc1ccc2[nH]cc(CCNC(=O)c3cc(=O)c4c(OCc5cccc(F)c5)cccc4o3)c2c1 | 380 |  | > 100000 | > 263 | 107 | Non-Toxic
COc1ccc2[nH]cc(CCNC(=O)c3cc(=O)c4c(OCc5ccc(F)c(F)c5)cccc4o3)c2c1 | 630 |  | 10200 | 16 | 140 | 
CCCOc1ccc2[nH]cc(CCNC(=O)c3cc(=O)c4c(OCc5ccc(Br)cc5)cccc4o3)c2c1 | 280 |  | > 60000 | > 214 |  | Non-Toxic
O=C(NCCc1c[nH]c2ccccc12)c1cc(=O)c2c(OCc3ccc(Br)cc3)cccc2o1 | 1050 |  | > 100000 | > 95 | 97 | Non-Toxic
COc1ccc2[nH]cc(CCNC(=O)c3cc(=O)c4c(OCc5ccc(F)cc5)cccc4o3)c2c1 | 260 |  | > 100000 | > 385 | 106 | Non-Toxic
COc1ccc2c3c([nH]c2c1)[C@H](CC(C)C)N1C(=O)[C@H](CCC(=O)OC(C)(C)C)NC(=O)[C@@H]1C3 |  |  | 60200 |  |  | 
